Series [1] is described as follows: AUC (0 to infinity) in rat at 5 mg/kg, iv. The note with it: in vivo. Format: ADME, organism-based. Also noted: dose 5 mg/kg, route intravenous, time infinity. An outline of the steps:
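Male rats given a single dose, 5 mg/kg intravenously or 10 mg/kg orally. Plasma PK parameters were reported as mean ± SD: AUCt, AUC∞, Cmax, Tmax, T1/2, CL, Vss and oral bioavailability F.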

Series [2] concerns RKO. As to the kind of experiment: Induction of apoptosis in human RKO cells assessed as early apoptotic cells at 10 uM after 24 hrs by Annexin V/propidium iodide staining based flow cytometry (reference value: 9.62%). Format: functional.
Series [3] relates to RKO. The series can be described thus: Induction of apoptosis in human RKO cells assessed as late apoptotic cells at 25 uM after 24 hrs in presence of oxaliplatin by Annexin V/propidium iodide staining based flow cytometry (reference value: 7.02%). The class given is functional.
For series [4], the system named is RKO. The series can be described thus: Cell cycle arrest in human RKO cells assessed as accumulation at G2/M phase at 50 uM after 24 hrs propidium iodide staining based flow cytometry (reference value: 23.3%). The class given is functional. An outline of the steps:
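HCT116 and RKO cells were treated with compound alone or with oxaliplatin for 24 h before harvest. Cells were stained with propidium iodide, and DNA content was analysed by flow cytometry. Cell-cycle phase populations, including sub-G1, are given as percentages.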

The nature of series [5]: Volume of distribution at steady state in rat at 5 mg/kg, iv. Format: ADME, organism-based. The following applies: in vivo, read-out: Vdss.

In turn, `Cl.O=C1c2ccccc2C(=O)c2c1cccc2-c1cnn(C2CCNCC2)c1` came in with an AUC(0-inf) in series [1] of 7610 ng·h/mL. For the same molecule, the Activity in series [2] is 5.2%; in series [3] it was 33.8%; in series [4] it was 2.8%. For the same molecule, the Vd in series [5] amounted to 5.52 L/kg.
